From ChEMBL document CHEMBL1135970, “Identification of a pharmacophore for thrombopoietic activity of small, non-peptidyl molecules. 1. Discovery and optimization of salicylaldehyde thiosemicarbazone thrombopoietin mimics” (J Med Chem, 2002)

Assays:
Homo sapiens = species on record: Homo sapiens; assay: Thrombopoietin efficacy in human bone marrow cultures was reported; format: functional
[1] = Compound was evaluated for the expression of luciferase activity in BAF3/TPO-Rluc cell line; format: functional, cell-based; conditions: Homo sapiens, BAF-3/TPO-Rluc
In short: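 BAF3/TPO-Rluc cells at (1 × 10⁵)/mL, starved of IL-3 overnight, in growth medium with 0.5% v/v FBS and 30 µM ZnCl₂. Incubated with compound (0.32% DMSO final) or rhuTPO for 3 h at 37 °C, 5% CO₂. Luciferase activity read on a luminometer; each point is the mean of triplicate assays.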

| EC50 [1] | SMILES | TPO(max) (Homo sapiens) |
| --- | --- | --- |
| 350 nM | O=C(O)c1ccc(N/C(S)=N/N=C/c2cc(Cl)cc(Cl)c2O)cc1 | 30% |
| 260 nM | O=S(=O)(O)c1ccc(N/C(S)=N/N=C/c2cc(Cl)cc(Cl)c2O)cc1 | 29% |

The next lines start with the compound.

| SMILES | EC50 [1] | TPO(max) (Homo sapiens) |
| --- | --- | --- |
| O=C(O)c1ccc(N/C(S)=N/N=C/c2cccc(-c3cccc(C(F)(F)F)c3)c2O)cc1 |  | 100% |
| Cc1ccc(-n2[nH]c(C)c(/N=N/c3c(O)cc(S(=O)(=O)O)c4ccccc34)c2=O)cc1C | 40 nM | 100% |
| Cc1cc(Cl)ccc1/N=C(\S)N/N=C/c1cc(Cl)cc(Cl)c1O | 5600 nM | 30% |
| Cc1ccc(-c2cccc(/C=N/N=C(\S)Nc3cccc(C(=O)O)c3)c2O)cc1C |  | 90% |
